Data set [1] relates to Trypanosoma cruzi. Nature of the data set: Antitrypanosomal activity against Trypanosoma cruzi 320I01 amastigotes infected in african green monkey Vero cells after 5 days by Giemsa staining. It is filed as functional, organism-based. Conditions: 320I01, Vero, 120 h. Put shortly: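 Vero cells (RPMI, 5% hiSBF, 37 °C, 5% CO2) infected 24 h with tissue-derived T. cruzi trypomastigotes at parasite:cell 10:1. Compound dilutions (top 100 μM) applied 5 days at 37 °C, 5% CO2, medium changed once at day 3. Infected cells scored per 300 cells on methanol-fixed Giemsa preparations; IC50/IC90 by sigmoidal regression; triplicates, two experiments.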

A short description of data set [2]: Selectivity index, CC50 for african green monkey Vero cells to IC50 for Trypanosoma cruzi 320I01 amastigotes. It is filed as functional. Put shortly:
(§1)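 Selectivity index computed as CC50 in Vero cells divided by IC50 against the T. cruzi stage named in the line.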

The nature of data set [3]: Cytotoxicity against african green monkey Vero cells after 72 hrs by MTT assay. It is filed as cell-based. The following applies: chlorocebus sabaeus. The gist of the method:
(§2)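 Vero or transformed THP-1 cells incubated with compound (0.3–300 μM) 72 h at 37 °C, 5% CO2; untreated controls. MTT read-out, formazan OD at 580 nm; % cytotoxicity = 100 × (OD control − OD treated)/OD control. CC50/CC90 by sigmoidal regression; triplicates, repeated twice. DMSO stocks 100× concentrated, diluted in medium.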
A general note: Formazan colour is commonly taken as a measure of viable cells.

Data set [4] deals with Trypanosoma cruzi. Nature of the data set: Antitrypanosomal activity against Trypanosoma cruzi 320I01 epimastigotes after 72 hrs by haemocytometry. It is filed as functional, organism-based. Conditions: 320I01, 72 h. The gist of the method:
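Late-phase T. cruzi epimastigotes cultured in LIT medium with hiFCS at 28 °C; threefold serial dilutions (0.3–100 μM) for 72 h at 28 °C, untreated controls. Parasites counted in a haemocytometer; IC50/IC90 by sigmoidal regression; each concentration in triplicate, two experiments.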

A short description of data set [5]: Cytotoxicity against human THP1 cells after 72 hrs by MTT assay. It is filed as cell-based. Conditions: THP-1 cells. Put shortly:
as §2

The nature of data set [6]: Selectivity index, CC50 for human THP1 cells to IC50 for Leishmania chagasi MHOM/BR/74/PP75 promastigotes. It is filed as functional, THP-1. The gist of the method:
(§3)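 Selectivity index computed as CC50 in THP-1 cells divided by IC50 against the L. chagasi stage named in the line.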

A short description of data set [7]: Selectivity index, CC50 for african green monkey Vero cells to IC50 for Trypanosoma cruzi 320I01 epimastigote. It is filed as functional. Put shortly: as §1
Data set [8] in a line: Selectivity index, CC50 for human THP1 cells to IC50 for Leishmania chagasi MHOM/BR/74/PP75 amastigotes. It is filed as functional, THP-1. The gist of the method:
as §3

Data set [9] relates to Leishmania chagasi. Nature of the data set: Antileishmanial activity against Leishmania chagasi MHOM/BR/74/PP75 amastigotes infected in human THP1 cells after 5 days by Giemsa staining. It is filed as functional, organism-based. The following applies: MHOM/BR/74/PP75, THP-1, 120 h. Put shortly:
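THP-1 cells (RPMI, 5% hiSBF, 37 °C, 5% CO2) transformed, then infected 24 h with late-phase L. chagasi promastigotes at parasite:cell 10:1. Treated with compound dilutions (top 100 μM) 5 days at 37 °C, 5% CO2, medium changed once after 3 days. Infected cells counted per 300 cells on methanol-fixed Giemsa slides; IC50/IC90 by sigmoidal regression; triplicates, repeated twice.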

The subject of data set [10] is Leishmania chagasi. Nature of the data set: Antileishmanial activity against Leishmania chagasi MHOM/BR/74/PP75 promastigotes after 72 hrs by haemocytometry. It is filed as functional, organism-based. Conditions: MHOM/BR/74/PP75, 72 h. Put shortly: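 Late-phase L. chagasi promastigotes, grown at 28 °C in RPMI 1640 with hemin, HEPES and 10% hiSBF, exposed to threefold serial dilutions (0.3–100 μM) for 72 h at 28 °C; untreated controls. Growth inhibition from haemocytometer counts; IC50/IC90 by sigmoidal regression; triplicates, repeated twice.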

The text below walks through data of ChEMBL document CHEMBL1177650, “Synthesis, structural elucidation and in vitro antiparasitic activity against Trypanosoma cruzi and Leishmania chagasi parasites of novel tetrahydro-1-benzazepine derivatives” (Bioorg Med Chem, 2010).

Each structure is given as a SMILES string.

As to `Clc1ccccc1[C@@H]1C[C@@H]2Cc3ccccc3N1O2` (relative stereo), the IC50 in the data set on Trypanosoma cruzi [1] was > 100 µM; with Trypanosoma cruzi [4], 19.4 µM; with Leishmania chagasi [9], > 100 µM; in the data set on Leishmania chagasi [10], 25.1 µM. For the same compound, the IC90 with Trypanosoma cruzi [1] is > 100 µM; in the data set with Trypanosoma cruzi [4], 57.8 µM; in the data set on Leishmania chagasi [9], > 100 µM; with Leishmania chagasi [10], > 100 µM. The “Selectivity Index” value in [2] is given as >1; in data set [6], 4.37; in data set [7], 5.71; in data set [8], >1. Moreover, the 50% cytotoxic concentration (CC50) at 72 h in [3] stood at 111 µM; in data set [5], 110 µM. Also, the CC90 at 72 h in [3] was > 300 µM; in [5], 211 µM.

As to `Cc1ccc2c(c1)C[C@H]1C[C@@H](c3ccccc3Cl)N2O1` (relative stereo), the IC50 with Trypanosoma cruzi [1] was 51.9 µM; in the data set with Trypanosoma cruzi [4], 14.3 µM; in the data set with Leishmania chagasi [9] it was > 100 µM; in the data set on Leishmania chagasi [10], 41.7 µM. The IC90 is > 100 µM with Trypanosoma cruzi [1], 30.4 µM with Trypanosoma cruzi [4], > 100 µM in the data set with Leishmania chagasi [9] and 49.5 µM with Leishmania chagasi [10]. In addition, the “Selectivity Index” value in [2] is 0.96; in data set [6], 1.6; in data set [7] it was 3.51; in data set [8], >0.66. In addition, the CC50 at 72 h in [3] amounted to 50.2 µM; in data set [5] it was 66.8 µM. Moreover, the figures for the CC90 at 72 h in [3] and in data set [5] were > 300 µM and 109 µM, respectively.

In the case of `Fc1ccccc1[C@@H]1C[C@@H]2Cc3ccccc3N1O2` (relative stereo), the IC50 was 58.6 µM in the data set on Trypanosoma cruzi [1], > 100 µM with Trypanosoma cruzi [4], > 100 µM in the data set with Leishmania chagasi [9] and 40.5 µM in the data set on Leishmania chagasi [10]. Also, the IC90 in the data set with Trypanosoma cruzi [1] is 96.4 µM; with Trypanosoma cruzi [4], > 100 µM; in the data set on Leishmania chagasi [9], > 100 µM; with Leishmania chagasi [10], 47 µM. The “Selectivity Index” value in [2] is given as >5; in [6], 4.93; in data set [7] it was >3; in data set [8], >2. Also, the CC50 at 72 h in data set [3] was > 300 µM; in [5], 200 µM. Also, the CC90 at 72 h in data set [3] and in data set [5] was > 300 µM throughout.

Take `Clc1ccc2c(c1)C[C@H]1C[C@@H](c3ccc(Br)cc3)N2O1` (relative stereo): the IC50 in the data set with Trypanosoma cruzi [1] was 60.6 µM; in the data set with Trypanosoma cruzi [4] it was 30.1 µM; with Leishmania chagasi [9], > 95.4 µM; with Leishmania chagasi [10], 32.5 µM. Further, the IC90 in the data set on Trypanosoma cruzi [1] is > 95.4 µM; in the data set on Trypanosoma cruzi [4], > 100 µM; with Leishmania chagasi [9], > 95.4 µM; in the data set on Leishmania chagasi [10] it was 42.2 µM. The “Selectivity Index” value in data set [2] is on record as >4; in [6], 7.24; in [7] it was >10; in data set [8], >2. The CC50 at 72 h was > 300 µM in data set [3] and 236 µM in data set [5]. For the same compound, the CC90 at 72 h in [3] and in data set [5] was > 287 µM in each case.

As for `Fc1ccc2c(c1)C[C@H]1C[C@@H](c3ccc(Cl)cc3)N2O1` (relative stereo), the IC50 was 40.2 µM in the data set on Trypanosoma cruzi [1], 35.4 µM in the data set on Trypanosoma cruzi [4], > 100 µM with Leishmania chagasi [9] and 35.2 µM in the data set on Leishmania chagasi [10]. For the same compound, the IC90 was 104 µM with Trypanosoma cruzi [1], 85.8 µM in the data set with Trypanosoma cruzi [4], > 100 µM with Leishmania chagasi [9] and 41.8 µM with Leishmania chagasi [10]. Further, the “Selectivity Index” value is >7 in data set [2], >8 in data set [6], >8 in data set [7] and >3 in [8]. Moreover, the half-maximal cytotoxic concentration (CC50) at 72 h in data set [3] and in data set [5] was > 300 µM each time. Besides, the CC90 at 72 h in data set [3] and in data set [5] was > 300 µM throughout.

What is called IC50 is the concentration needed to halve the response being measured. What is called IC90 is the concentration at which the effect reaches the 90% level. What is called CC50 is the concentration that lowers cell viability or growth by half.
